# Source: PubChem BioAssay (several laboratories)
# STAT1 act = increases IFN-gamma driven STAT1 reporter signal; NIH 3T3 STAT1-luciferase reporter, luminescence; 100% = IFN-gamma alone, no compound; activation (% of control), % at 5.5 µM; 2.6% of 200,000 active; AID 932;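 active means activation above the screen-wide mean activation plus 3 SD, cut at about 130% in these data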;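 further: raw ratio to IFN-gamma control signal so 100% means no change and 0% no light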
# APP 5'UTR act = activates APP 5'UTR luciferase reporter; AID 1276; activation, % at 2 µM; SH-SY5Y APP 5'UTR luciferase reporter, luminescence; zero percent = DMSO vehicle wells; 1% of 190,000 active;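 active means activation above a set limit, based on mean plus 3 SD of controls, cut at about 140% in these data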
# FLuc inh counter = counter-screen for luciferase assay inhibitors: firefly luciferase inhibition; inhibition, % at 10 µM; 1.5% of 200,000 active; ATPLite firefly luciferase biochemical luminescence, 10 min; AID 1006; P08659;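 active means inhibition above about 50% when tested at 10 µM, limit read from the data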
# Target sequence (P08659 whole entry, looked up): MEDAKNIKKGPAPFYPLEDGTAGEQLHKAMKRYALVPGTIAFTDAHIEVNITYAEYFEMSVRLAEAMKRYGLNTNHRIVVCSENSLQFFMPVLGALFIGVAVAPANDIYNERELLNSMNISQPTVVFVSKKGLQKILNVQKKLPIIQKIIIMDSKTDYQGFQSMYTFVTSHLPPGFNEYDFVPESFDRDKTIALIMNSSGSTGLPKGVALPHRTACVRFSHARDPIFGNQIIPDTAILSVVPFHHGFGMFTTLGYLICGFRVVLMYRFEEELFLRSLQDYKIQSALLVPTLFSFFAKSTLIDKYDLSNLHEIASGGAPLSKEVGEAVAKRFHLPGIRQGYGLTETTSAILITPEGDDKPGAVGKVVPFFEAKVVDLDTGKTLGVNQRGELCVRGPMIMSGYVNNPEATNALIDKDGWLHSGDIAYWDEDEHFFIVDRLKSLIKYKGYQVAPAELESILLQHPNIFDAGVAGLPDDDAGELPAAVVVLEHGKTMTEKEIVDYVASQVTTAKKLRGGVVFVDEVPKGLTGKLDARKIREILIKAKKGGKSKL
# Pf gametocyte = P. falciparum stage V gametocyte viability inhibition | P. falciparum stage V gametocytes, ATP luminescence, 24 h | inhibition, % at 10.9 µM | AID 743093 | 0.065% of 150,000 active;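 active means inhibition above the mean plus 3 SD of compounds within the control limits, set per campaign, cut at about 38% in these data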;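 further: 0% = DMSO wells and 100% = medium only without gametocytes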
# FLuc stim CS = affects firefly luciferase, flagging false hits in luciferase stimulation screens. activation factor at 10 µM. AID 1027. ATPlite luciferase biochemical, luminescence, 10 min; 0 = ATP-free wells, 1 = DMSO control. 200,000 tested, under 10 active;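 active means luciferase activation factor, scaled between plate controls, of at least 2 with compound at 10 µM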
#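 Assay system – cell-free luciferase reagent · Medium – PBS-based ATP solution · Dosing – test compounds dosed from 2 mM stocks in 100% DMSO · Timing – 10 min, room temperature · Technique – light output (luminescence) · Measure – luminescence gain marking luciferase activators · Controls – No-ATP low control, compound-free enzyme-plus-ATP high control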
# NF-kB expr up = compounds increasing NF-kB expression in human neuronal cells; NF-kB reporter expression; hits give high values; fold change at 12.5 µM; 1.6% of 190,000 active; AID 1239; in the data active means fold change above about 3.3
# * = called active by the depositor; · = not tested or not shown. In the library only some 3.5% were active in any assay of this set; here they are far more common.
SMILES,STAT1 act,APP 5'UTR act,FLuc inh counter,Pf gametocyte,FLuc stim CS,NF-kB expr up
CCOn1c(=O)c(-c2cc3ccccc3o2)[n+]([O-])c2ccccc21,123.1,16.3,9.6,·,0.9,1.48
Oc1oc(-c2ccccc2)nc1C=Nc1ccccc1,132.0*,46.5,8.5,·,0.9,2.49
C[C@H]1CCC[C@@]2(O[C@H](CCO)C[C@H](O)[C@H]2O)O1,·,·,·,-24.0,·,·
O=C(CSc1nnc(NC(=O)c2ccco2)s1)Nc1ccccc1F,106.3,-23.2,29.7,-5.5,0.7,1.18
NC1=NC(=O)/C(=C\c2ccsc2)S1,110.3,15.2,3.8,-13.5,1,1.47
CN=C(NC1CCCCC1)c1ccc([N+](=O)[O-])cc1,·,·,·,6.4,·,·
N/C(=N\OC(=O)CCC1CCCC1)c1ccccn1,118.4,48.1,84.2*,24.8,0.2,1.11
COc1ccc2nc(/C=N/NC(=O)[C@@H]3CCCN3C(=O)OC(C)(C)C)ccc2c1,·,·,·,9.6,·,·
Cc1ccc(NC(=O)CN2c3cccc4cccc(c34)S2(=O)=O)cc1S(=O)(=O)N1CCOCC1,102.0,1.1,-5.4,·,1.1,0.77
CCC/C=N/NC(=O)c1cc(-c2ccccc2)nc2ccccc12,105.3,-12.4,4.0,-32.2,1,1.08
CCn1cnc2cc(NC(=O)c3ccco3)ccc21,134.7*,52.7,66.3*,·,0.3,2.87
Cc1ccc(C2=NN=C(NC(=O)CSc3nncn3C)SC2)cc1,84.1,12.3,85.5*,-9.8,0.1,1.84
Cn1ccnc1SCC(=O)c1ccc2ccccc2c1,146.0*,163.5*,43.6,4.0,0.6,3.04
O=c1[nH]c2ccccc2nc1/C=C/c1ccc(Cl)cc1,132.9*,167.4*,69.6*,1.8,0.3,1.43
CCC(=O)Nc1nc2cc(OC)ccc2s1,140.5*,86.5,20.0,-1.1,0.8,3.64*
CC(C)(C)OC(=O)N/N=C/c1cccc([N+](=O)[O-])c1,130.0*,94.8,78.7*,-11.0,0.2,3.88*
COc1ccc(-c2c(C)nn3c(N)c(C#N)cnc23)cc1OC,136.7*,-5.6,-2.5,-22.2,1,1.16
C=CCN(CC=C)Cc1c(C)[nH]c2c(C)c(C)ccc2c1=O,100.6,31.6,-0.5,22.6,1,1.14
Clc1ccc(-n2nnnc2SCc2cn3ccccc3n2)cc1,107.4,9.2,-6.0,·,1.1,0.99
COc1cc2c(cc1NC(=O)C1CCCO1)oc1ccccc12 (stereo unspecified),147.0*,161.7*,-2.2,9.5,1,5.59*
Cc1occc1C(=O)NN=C1C2CC3CC(C2)CC1C3,149.6*,154.1*,-4.8,0.4,1,2.49
O=C(CSc1nnc(-c2ccc(F)cc2)o1)NC1CCCCC1,107.3,19.6,-1.7,43.1*,1,1.17
CCc1nc(-c2ccc(C)nc2OC)no1,103.0,-16.6,-3.1,·,1,0.95
COc1ccc([C@@H]2CC=C(C(=O)O)[C@H](c3ccccc3F)N2S(=O)(=O)c2ccccc2C)cc1,·,·,·,-34.5,·,·
Cc1ccn2cc(-c3ccc(NS(=O)(=O)c4ccccc4)cc3)nc2c1,130.4*,6.8,-3.7,5.2,1,1.21
SMILES,STAT1 act,APP 5'UTR act,FLuc inh counter,Pf gametocyte,FLuc stim CS,NF-kB expr up
CC#CC(=O)N1CCCC(Cc2cccc(OC)c2)(C(=O)OCC)C1 (stereo unspecified),·,·,·,22.2,·,·
COc1ccc(-c2cc(=Nc3c(C)n(C)n(-c4ccccc4)c3=O)c3ccccc3o2)cc1,141.6*,56.7,19.7,3.9,0.8,1.19
Cc1ccc(CNC(=O)c2ccc([N+](=O)[O-])o2)cc1,95.0,4.7,-7.5,·,1.1,3.55*
CCOc1ccc(/C=N/NC(=O)c2ccccc2NC(=O)c2ccc(OC)cc2)cc1,75.1,19.0,94.1*,·,0.1,1.12
CCOC(=S)SCC(=O)Nc1nc(-c2ccc(Br)cc2)cs1,108.1,-32.2,-4.4,·,1,4.59*
CCOC(=O)N1CCN(C(=O)/C(=C/c2cccc3ccccc23)NC(=O)c2ccc(OC)c(OC)c2)CC1,102.1,-11.8,-4.8,9.5,1,0.88
C(=C\c1ccco1)/c1nc2ccccc2[nH]1,110.7,135.8*,82.8*,18.9,0.2,5.05*
CCOC(=O)c1nc(Nc2cc(C)cc(C)c2)c2ccccc2n1,101.4,7.3,-3.2,-9.5,1,0.76
N#C/C(=N\Nc1ccc(F)cc1)C(=N)N1CCCCCC1,150.1*,185.2*,59.1*,·,0.4,7.72*
CCC(=O)Nc1nc2ccc3nc(C)sc3c2s1,149.1*,27.8,-0.3,·,1,3.47*
